We go through 31 compounds from ChEMBL document CHEMBL4725340, “New coumarin-benzotriazole based hybrid molecules as inhibitors of acetylcholinesterase and amyloid aggregation” (Bioorg Med Chem Lett, 2020).

Each structure is given as a SMILES string. Calls of active or inactive are those of the source. The calls are words filed in the database; no cut-off is given here.

Data set [1] deals with Amyloid-beta precursor protein (Homo sapiens) (UniProt P05067). In words: Inhibition of copper-induced amyloid beta (1 to 42) (unknown origin) aggregation at 50 uM by thioflavin T based fluorescence assay relative to control. The method, boiled down:
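Thioflavin T fluorescence assay of copper-mediated Aβ1-42 aggregation; test sample at 50 μM; curcumin as reference anti-amyloidogenic agent; percentage inhibition of aggregation estimated.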

The target in data set [2] is T1, Acetylcholinesterase (Electrophorus electricus, UniProt O42275). In words: Inhibition of electric eel AChE by Ellman's method.
The target of data set [3] is Cholinesterase (Equus caballus, UniProt P81908). In words: Inhibition of equine serum BuChE by Ellman's method. The essentials: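 Ellman's method with equine serum BuChE, run as for AChE; triplicate experiments; IC50 (50% inhibitory concentration) as mean ± SD of three independent experiments.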
Background: DTNB colorimetry detects thiols as they appear.

Data set [4] addresses Acetylcholinesterase (Electrophorus electricus) (UniProt O42275). In words: Mixed type inhibition of electric eel AChE assessed as increase in Km by reciprocal Lineweaver-Burk plot analysis. The method, boiled down:
(§1)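 Kinetics with electric eel AChE (Ellman's method): no inhibitor plus three inhibitor concentrations, substrate varied over […] (so in the source); double-reciprocal Lineweaver-Burk plots overlaid; slope/intercept changes and intersection quadrant used to assign inhibition type; Ki calculated from the plots.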

Data set [5] can be described thus: Metal chelating activity assessed as compound-Zn2+ complex formation by measuring blue shift in absorption intensity at 5 uM by UV spectra analysis.
Data set [6] concerns DNA. In words: Protection against Fenton reagent-induced Escherichia coli plasmid pBR322 DNA cleavage assessed as reduction in supercoiled circular DNA(1) form to open circular DNA(2) at 0.2 to 1 mM. The class given is nucleic-acid assay. The settings on record: dose mM 0.2-1.
Data set [7] has as its target Acetylcholinesterase (Electrophorus electricus) (UniProt O42275). In words: Mixed type inhibition of electric eel AChE assessed as decrease in Vmax by reciprocal Lineweaver-Burk plot analysis. The method, boiled down: as §1
The subject of data set [8] is DNA. As to the kind of experiment: Protection against Fenton reagent-induced Escherichia coli plasmid pBR322 DNA cleavage assessed as reduction in supercoiled circular DNA(1) form to linear circular DNA(3) at 0.2 to 1 mM. It is filed as nucleic-acid assay. To be noted: dose mM 0.2-1.
The target in data set [9] is Cholinesterase (Equus caballus) (UniProt P81908). In words: Inhibition of equine serum BuChE at 50 to 100 uM by Ellman's method. To be noted: dose microM 50-100. The method, boiled down:
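Equine serum BuChE by Ellman's method, with the test compound at two additional single concentrations, 50 and 100 μM; inhibition read at each.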

Data set [10] is described as follows: Metal chelating activity assessed as compound-Fe2+ complex formation by measuring blue shift in absorption intensity at 5 uM by UV spectra analysis.
For data set [11], the system named is SH-SY5Y. In words: Cytotoxicity against human SH-SY5Y cells at 0.001 to 100 uM after 24 hrs by MTT assay.
A short description of data set [12]: Metal chelating activity assessed as formation of Cu2+-compound complex stoichiometry ratio of 2:1 at 5 uM in presence of CuCl2 by UV spectra analysis.
Data set [13] is described as follows: Metal chelating activity assessed as compound-Mg2+ complex formation by measuring blue shift in absorption intensity at 5 uM by UV spectra analysis.
The nature of data set [14]: Metal chelating activity assessed as compound-Cu2+ complex formation by measuring blue shift in absorption intensity at 5 uM by UV spectra analysis.
Data set [15] concerns the target T1, Acetylcholinesterase. As to the kind of experiment: Mixed type inhibition of electric eel AChE assessed as inhibition constant using varying levels of acetylthiocholine as substrate by reciprocal Lineweaver-Burk plot analysis. The essentials:
as §1

Chain of Amyloid-beta precursor protein (Homo sapiens) (P05067 whole entry): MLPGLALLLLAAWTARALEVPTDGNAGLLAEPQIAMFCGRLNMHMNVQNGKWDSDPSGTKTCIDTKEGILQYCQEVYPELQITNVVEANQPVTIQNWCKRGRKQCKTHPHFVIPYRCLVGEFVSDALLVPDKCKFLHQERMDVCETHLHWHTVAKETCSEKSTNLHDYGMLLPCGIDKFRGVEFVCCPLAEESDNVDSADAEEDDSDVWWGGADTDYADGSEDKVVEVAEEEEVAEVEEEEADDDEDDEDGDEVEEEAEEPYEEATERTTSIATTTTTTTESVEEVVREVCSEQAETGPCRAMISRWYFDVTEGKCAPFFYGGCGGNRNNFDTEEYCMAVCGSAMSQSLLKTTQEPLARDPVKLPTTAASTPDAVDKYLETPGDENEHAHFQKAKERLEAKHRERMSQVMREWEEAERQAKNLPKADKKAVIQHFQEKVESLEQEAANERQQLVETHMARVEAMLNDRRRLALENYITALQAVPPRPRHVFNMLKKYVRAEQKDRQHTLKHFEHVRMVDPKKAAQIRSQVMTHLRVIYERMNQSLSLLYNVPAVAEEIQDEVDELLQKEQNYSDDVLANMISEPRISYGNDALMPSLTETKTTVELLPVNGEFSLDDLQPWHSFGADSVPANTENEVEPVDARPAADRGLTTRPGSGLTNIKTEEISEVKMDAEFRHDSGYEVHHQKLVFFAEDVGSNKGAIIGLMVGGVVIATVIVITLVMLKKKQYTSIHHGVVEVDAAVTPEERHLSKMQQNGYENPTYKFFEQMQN
Chain of Cholinesterase (P81908 whole entry): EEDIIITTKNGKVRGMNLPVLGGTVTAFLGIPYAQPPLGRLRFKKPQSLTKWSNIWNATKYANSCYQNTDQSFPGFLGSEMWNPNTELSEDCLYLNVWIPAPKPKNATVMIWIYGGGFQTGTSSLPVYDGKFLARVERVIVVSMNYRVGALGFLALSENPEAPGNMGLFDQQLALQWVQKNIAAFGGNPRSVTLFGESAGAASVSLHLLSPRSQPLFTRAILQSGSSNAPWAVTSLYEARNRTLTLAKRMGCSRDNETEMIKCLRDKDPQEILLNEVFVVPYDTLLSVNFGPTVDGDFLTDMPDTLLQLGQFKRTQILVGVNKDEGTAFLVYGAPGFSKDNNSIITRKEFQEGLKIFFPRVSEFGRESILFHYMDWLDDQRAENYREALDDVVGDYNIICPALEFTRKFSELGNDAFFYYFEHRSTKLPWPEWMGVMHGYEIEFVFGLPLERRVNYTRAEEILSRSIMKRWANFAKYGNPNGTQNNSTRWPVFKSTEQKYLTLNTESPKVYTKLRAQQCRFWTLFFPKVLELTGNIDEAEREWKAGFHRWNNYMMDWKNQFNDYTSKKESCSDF
T1 sequence (O42275 whole entry): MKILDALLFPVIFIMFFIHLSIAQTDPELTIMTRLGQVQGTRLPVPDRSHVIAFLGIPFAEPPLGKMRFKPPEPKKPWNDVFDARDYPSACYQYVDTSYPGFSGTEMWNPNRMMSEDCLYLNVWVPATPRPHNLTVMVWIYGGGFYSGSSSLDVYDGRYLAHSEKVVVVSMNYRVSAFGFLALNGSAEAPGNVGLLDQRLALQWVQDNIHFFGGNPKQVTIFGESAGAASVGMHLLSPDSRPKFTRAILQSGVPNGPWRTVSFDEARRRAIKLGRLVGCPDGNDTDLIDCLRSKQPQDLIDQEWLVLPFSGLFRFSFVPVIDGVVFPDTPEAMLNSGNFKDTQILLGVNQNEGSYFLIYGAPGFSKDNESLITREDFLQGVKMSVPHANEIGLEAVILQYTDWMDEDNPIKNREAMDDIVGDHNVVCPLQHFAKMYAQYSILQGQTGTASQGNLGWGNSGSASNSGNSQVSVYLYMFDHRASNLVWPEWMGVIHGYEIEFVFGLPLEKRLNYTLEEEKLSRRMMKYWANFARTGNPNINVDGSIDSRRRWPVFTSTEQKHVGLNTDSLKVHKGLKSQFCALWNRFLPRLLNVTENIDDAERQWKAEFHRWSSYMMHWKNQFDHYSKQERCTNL
Chain of Acetylcholinesterase (Electrophorus electricus) (O42275 24-633 limits assumed): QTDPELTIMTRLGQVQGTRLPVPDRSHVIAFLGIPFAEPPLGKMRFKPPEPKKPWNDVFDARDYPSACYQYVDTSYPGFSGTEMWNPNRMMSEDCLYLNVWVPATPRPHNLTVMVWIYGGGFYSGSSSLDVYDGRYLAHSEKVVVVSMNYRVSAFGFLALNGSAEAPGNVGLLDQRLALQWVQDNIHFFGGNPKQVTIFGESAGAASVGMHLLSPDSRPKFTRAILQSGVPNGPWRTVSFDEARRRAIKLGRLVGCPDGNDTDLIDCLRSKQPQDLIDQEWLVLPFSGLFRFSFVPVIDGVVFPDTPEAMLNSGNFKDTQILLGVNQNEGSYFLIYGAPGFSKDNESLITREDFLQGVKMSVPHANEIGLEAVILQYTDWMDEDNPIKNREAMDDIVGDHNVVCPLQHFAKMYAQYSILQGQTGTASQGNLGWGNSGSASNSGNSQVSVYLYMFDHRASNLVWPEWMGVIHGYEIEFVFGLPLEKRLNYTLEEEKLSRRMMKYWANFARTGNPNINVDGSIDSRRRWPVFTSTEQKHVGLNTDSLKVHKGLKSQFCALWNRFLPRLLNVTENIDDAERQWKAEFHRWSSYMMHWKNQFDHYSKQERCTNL
Chain of Cholinesterase (Equus caballus) (P81908 whole entry): as the sequence (P81908 whole entry) above

As a reminder, the inhibition is the change of the read-out against control, counted positive when it falls. In general, IC50 refers to the point on the concentration scale where inhibition reaches its midpoint. Read a low IC50 as higher potency. With `O=c1ccc2ccc(OCCCCCCn3cc(Cn4nnc5ccccc54)nn3)cc2o1`, the inhibition in [1] is under 10%. Also, the IC50 in [2] and in data set [3] was at least 10 µM in each case.
`O=c1cc(OCCCCn2cc(COn3nnc4ccccc43)nn2)c2ccccc2o1`: the inhibition in data set [1] is under 10%. In addition, the IC50 was 3.23 µM in data set [2] and at least 10 µM in data set [3].
As for `O=c1ccc2ccc(OCCCCn3cc(Cn4nnc5ccccc54)nn3)cc2o1`, the inhibition in [1] turned out to be 11.4%. Also, the values for the IC50 in [2] and in data set [3] were 4.33 µM and at least 10 µM, respectively.
The compound `O=c1ccc2ccc(OCCCCCCn3cc(Cn4nc5ccccc5n4)nn3)cc2o1` yielded an inhibition in data set [1] of under 10%. Further, the IC50 in [2] and in data set [3] was at least 10 µM in each case.
The compound `O=c1cc(OCCCCCCn2cc(Cn3nc4ccccc4n3)nn2)c2ccccc2o1` came in with an inhibition in [1] of under 10%. Moreover, the figures for the IC50 in data set [2] and in [3] were 6.23 µM and at least 10 µM, respectively.
As to `O=c1ccc2ccc(OCCCCCCn3cc(COn4nnc5ccccc54)nn3)cc2o1`, the inhibition in data set [1] was under 10%. The IC50 in data set [2] and in [3] was at least 10 µM in each case.
`O=c1ccc2ccc(OCCCCn3cc(Cn4nc5ccccc5n4)nn3)cc2o1` showed an inhibition in data set [1] of under 10%. The IC50 in data set [2] was 5.44 µM; in data set [3], at least 10 µM.
In data set [1], `O=c1cc(OCCCCCCn2cc(Cn3nnc4ccccc43)nn2)c2ccccc2o1` displayed an inhibition of under 10%. Besides, the values for the IC50 in data set [2] and in data set [3] were 5.42 µM and at least 10 µM, respectively.
As to `O=c1ccc2ccc(OCCCn3cc(Cn4nnc5ccccc54)nn3)cc2o1`, in data set [1], the inhibition turned out to be 15.9%. For the same compound, the IC50 in data set [2] is 2.92 µM; in [3] it was at least 10 µM.
Consider `O=c1cc(OCCCCn2cc(Cn3nc4ccccc4n3)nn2)c2ccccc2o1`, for which the inhibition in data set [1] was under 10%. For the same compound, the IC50 is 2.09 µM in data set [2] and at least 10 µM in data set [3].
As to `O=c1cc(OCCn2cc(Cn3nc4ccccc4n3)nn2)c2ccccc2o1`, the inhibition in data set [1] is under 10%. Moreover, the IC50 in [2] was 1.89 µM; in [3], at least 10 µM.
For `O=c1ccc2ccc(OCCCCn3cc(COn4nnc5ccccc54)nn3)cc2o1`, in data set [1], the inhibition is under 10%. The IC50 in data set [2] and in [3] was at least 10 µM each time.
`O=c1cc(OCCn2cc(Cn3nnc4ccccc43)nn2)c2ccccc2o1`: the inhibition in [1] was 36.7%. Besides, the IC50 was 0.097 µM in [2] and at least 10 µM in data set [3].
`O=c1ccc2ccc(OCCCCCn3cc(Cn4nc5ccccc5n4)nn3)cc2o1` gave an inhibition in data set [1] of under 10%. In addition, the IC50 in data set [2] and in data set [3] was at least 10 µM each time.
For orientation: Ki means the equilibrium dissociation constant of an inhibitor or competing ligand from its target. As for `O=c1cc(OCCCn2cc(Cn3nnc4ccccc43)nn2)c2ccccc2o1`, the inhibition result in data set [4], in [7] and in [9] was “Active” throughout. The outcome in data set [5], in [6], in data set [8], in data set [10], in data set [12] and in data set [14] was Active. In [1], this compound came in with an inhibition of 34.3%. The figures for the IC50 in data set [2] and in [3] were 0.059 µM and at least 10 µM, respectively. Besides, in [11], the Activity entry is on record as “Non-Toxic”. The result in data set [13] was inactive. Besides, in data set [15], the Ki worked out at 0.0417 nM.
With `O=c1ccc2ccc(OCCn3cc(Cn4nnc5ccccc54)nn3)cc2o1`, the inhibition in data set [1] was found to be 29.4%. Moreover, the IC50 in [2] is 2.11 µM; in [3], at least 10 µM.
`O=c1ccc2ccc(OCCCn3cc(COn4nnc5ccccc54)nn3)cc2o1` had an inhibition in [1] of under 10%. Further, the 50% inhibitory concentration (IC50) is 1.98 µM in data set [2] and at least 10 µM in data set [3].
For `O=c1ccc2ccc(OCCn3cc(COn4nnc5ccccc54)nn3)cc2o1`, the inhibition in data set [1] amounted to 11.4%. In addition, the IC50 is 2.01 µM in data set [2] and at least 10 µM in data set [3].
On the same counts, the results for `O=c1cc(OCCCCCn2cc(COn3nnc4ccccc43)nn2)c2ccccc2o1` are under 10%, at least 10 µM and at least 10 µM.
In the case of `O=c1ccc2ccc(OCCCCCn3cc(Cn4nnc5ccccc54)nn3)cc2o1`, the inhibition in data set [1] is under 10%. Besides, the IC50 is 5.43 µM in data set [2] and at least 10 µM in [3].
The compound `O=c1cc(OCCCCCn2cc(Cn3nnc4ccccc43)nn2)c2ccccc2o1` gave an inhibition in [1] of 11.4%. Besides, the IC50 was 1.14 µM in [2] and at least 10 µM in data set [3].
`O=c1ccc2ccc(OCCCCCn3cc(COn4nnc5ccccc54)nn3)cc2o1`: the inhibition in data set [1] is under 10%. For the same compound, the IC50 in [2] and in data set [3] was at least 10 µM each time.
Turning to `O=c1cc(OCCCn2cc(COn3nnc4ccccc43)nn2)c2ccccc2o1`, the inhibition in data set [1] was under 10%. For the same compound, the IC50 in data set [2] was 1.32 µM; in data set [3], at least 10 µM.
As for `COc1cc2c(cc1OC)C(=O)C(CC1CCN(Cc3ccccc3)CC1)C2` (stereo not drawn) [DONEPEZIL], the Activity result in data set [11] was “Non-Toxic”.
In turn, `O=c1cc(OCCCn2cc(Cn3nc4ccccc4n3)nn2)c2ccccc2o1` returned an inhibition in data set [1] of under 10%. For the same compound, the values for the 50% inhibitory concentration (IC50) in [2] and in data set [3] were 1.67 µM and at least 10 µM, respectively.
The corresponding values for `O=c1ccc2ccc(OCCn3cc(Cn4nc5ccccc5n4)nn3)cc2o1` are under 10%, 1.18 µM and at least 10 µM.
`O=c1cc(OCCCCn2cc(Cn3nnc4ccccc43)nn2)c2ccccc2o1`: the inhibition in data set [1] was determined as 22.4%. Moreover, the figures for the IC50 in [2] and in data set [3] were 0.234 µM and at least 10 µM, respectively.
`O=c1cc(OCCCCCn2cc(Cn3nc4ccccc4n3)nn2)c2ccccc2o1`: in data set [1], the inhibition was under 10%. Besides, the IC50 in data set [2] was 4.81 µM; in [3], at least 10 µM.
For the compound `O=c1cc(OCCCCCCn2cc(COn3nnc4ccccc43)nn2)c2ccccc2o1`, the inhibition in data set [1] was under 10%. The IC50 in data set [2] and in data set [3] was at least 10 µM in each case.
The compound `O=c1cc(OCCn2cc(COn3nnc4ccccc43)nn2)c2ccccc2o1` had an inhibition in data set [1] of 16.2%. Moreover, the IC50 in data set [2] is 4.32 µM; in data set [3], at least 10 µM.
In turn, `O=c1ccc2ccc(OCCCn3cc(Cn4nc5ccccc5n4)nn3)cc2o1` returned an inhibition in data set [1] of under 10%. The values for the IC50 in data set [2] and in data set [3] were 1.16 µM and at least 10 µM, respectively.
